Source: PubChem BioAssay
Ba/F3 V617F tox: reduce viability of Ba/F3 cells dependent on JAK2V617F. inhibition, % at 5.6 µM. 1.1% of 220,000 active. Ba/F3 EpoR-JAK2V617F viability, ATP luminescence;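 active = inhibition above the campaign mean plus 3 SD over all tested compounds, cut at about 24% in these data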;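 note: cytokine-independent growth of Ba/F3 cells driven by EpoR plus mutant JAK2; 0% = DMSO-treated cells and 100% = JAK inhibitor I control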
BaF3 tox: parental Ba/F3 viability inhibition as JAK2V617F counter-screen | CellTiter-Glo ATP luminescence | inhibition, % at 5.6 µM | 1.1% of 220,000 active | AID 1486;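 active = inhibition above a per-campaign cutoff, the mean inhibition of all tested compounds plus 3 SD, cut at about 27% in these data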;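 note: 0% = DMSO wells and 100% = JAK Inhibitor I control wells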
b-catenin transl: modulators of beta-catenin nuclear translocation | HeLa beta-catenin nuclear translocation, immunofluorescence imaging | nuclear translocation activity, % at 5 µM | 0.3% of 190,000 active | AID 1665;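 active = nuclear translocation activity above 50% at 5 µM, with a well cell count of 50 or more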;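 note: per-cell ratio of nuclear to cytoplasmic median beta-catenin stain intensity; plate controls were DMSO negative control for no effect and GSK-3 inhibitor IX positive control for full effect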
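Test system: HeLa cells, endogenous beta-catenin; Compound: single 5 µM dose plus 0.02–20 µM confirmation series; Times: compound exposure 24 h at 37°C; Signal: fluorescence imaging of beta-catenin antibody stain plus DAPI; Read-out: % activation, nuclear-to-cytoplasmic median beta-catenin signal ratio per cell.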
IEC-6 tox: counter-screen for KLF5 inhibitors: cytotoxicity in IEC-6 cells | inhibition, % at 5 µM | AID 1825 | 0.78% of 290,000 active | IEC-6 cytotoxicity, luminescence viability; in the data active = inhibition above about 22%;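 note: 0% = plate median of test compound wells and 100% = cytotoxic reference compound wells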
KLF5 inh: inhibitors of KLF5 expression; DLD-1 KLF5 promoter-luciferase reporter, luminescence; inhibition, % at 5 µM; 0.23% of 290,000 active;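 active = inhibition above a per-plate limit of that plate's mean compound inhibition plus 3 SD, cut at about 60% in these data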;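 note: 0% = DMSO wells and 100% = LY294002 at 200 µM; higher means less KLF5 promoter-driven luciferase light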
MT stabilizer: microtubule stabilizers in HeLa cells | HeLa tubulin immunostaining HCS, 24 h; share of cells brighter than vehicle mean+2SD | % tubulin-high responders, % at 10 µM | 0.83% of 200,000 active | AID 2205;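 active = plate Z-score above 3 for both tubulin-high and condensed-nucleus cell shares, with cell loss under 80%, at 10 µM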;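 note: anti alpha tubulin signal scored within the nucleus-defined area of each cell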
The depositor's hits bear a star; . = no result given. Most compounds without a hit are left out; they make up all but 2.1% or so of the library.

SMILES	Ba/F3 V617F tox	BaF3 tox	b-catenin transl	IEC-6 tox	KLF5 inh	MT stabilizer
O=C1CN(C(=O)COC(=O)/C=C/c2ccc(S(=O)(=O)N3CCOCC3)cc2)c2ccccc2N1	-1	2	-6	5	-23	2
CCOC(=O)c1[nH]c(C)c(C(=O)OC(C)C(=O)Nc2ncc(Cl)cc2Cl)c1C (configuration not stated)	-2	1	0	-1	10	42*
COC(=O)c1ccc(OS(=O)(=O)N(C)C)cc1	-2	36*	0	3	-27	3
COc1cc(OC)cc(-c2nnc(SCC(=O)Nc3cc(C)on3)o2)c1	1	95*	.	-5	-19	3
COc1ccc(-c2c[n+]3c(n2-c2ccccc2)SCC3)cc1	73*	61*	2	2	-13	.
CCc1nnc(N/N=C/c2c(Cl)cccc2Cl)n1N	3	5	-2	62*	-13	2
COc1ccc(NC2=C(NCCO)C(=O)c3ccccc3C2=O)cc1	-2	6	39	5	0	21*
COc1ccc2c(Cl)c(C(=O)N/N=C/c3c(C)[nH]c4ccccc34)sc2c1	1	7	78*	1	4	22*
COc1ccc(/C=C/c2cc(-c3ccc(C)cc3)o[n+]2C)cc1	101*	93*	-3	2	50	5
Cc1nn2cc(-c3ccccc3)nc2[nH]c1=O	-1	0	-3	-7	-44	3
O=C(NC1CC1)C1=C[C@H](c2csc3ccccc23)C[C@H](OCCCCO)O1	2	-1	-3	1	4	4
COc1ccc(CNCC(=O)Nc2ccccc2-n2cccc2)cc1	1	2	43	19	-3	33*
COc1ccc(-c2cc(C(F)(F)F)c3c(=O)n(-c4ccccc4)[nH]c3n2)cc1	0	-2	-1	-4	-14	2
COc1ccccc1C1CC(c2ccc(Br)cc2)=NN1C(=O)c1cccnc1 (configuration not stated)	-3	5	83*	8	-15	15*
C/C(=N\NC(=O)c1c(Br)c(C)nn1C)c1cccc(NC(=O)C2CCC2)c1	3	5	.	4	-41	5
O=C(N/N=C/c1ccc(Br)cc1)c1ccccc1-n1cccc1	-1	8	12	1	6	47*
Cc1[nH]c2ccccc2c1C1(O)C(=O)N(Cc2ccc3c(c2)OCO3)c2ccccc21 (configuration not stated)	78*	85*	0	20	-25	2
CN1CCCc2cc(C=O)ccc21	-1	20	-3	-1	-26	3
C=CCOc1c(OC)cc(Cl)cc1C1NC(=O)NC(C)=C1C(C)=O (configuration not stated)	-4	1	-4	6	-23	2
Cc1ccccc1N=Nc1ccc(O)c2ncccc12	3	1	0	-2	-6	10
O=c1nc(SCc2c(F)cccc2Cl)nc(-c2ccc(Cl)cc2)[nH]1	-2	40*	0	-5	-21	.
O=C(NC(=Nc1ccccc1)N1CCOCC1)Nc1ccccc1	1	96*	-4	0	-12	2
COc1cc(Cl)ccc1S(=O)(=O)n1nc(C)cc1C	-2	93*	-1	2	-13	4
CCOC(=O)c1sc(Nc2ccc(F)cc2)nc1C	-1	3	2	3	-16	2
CSc1ccccc1NS(=O)(=O)c1ccccc1	2	5	-3	-3	-34	3
SMILES	Ba/F3 V617F tox	BaF3 tox	b-catenin transl	IEC-6 tox	KLF5 inh	MT stabilizer
CC(C)(C)NC(=O)C(c1ccc(F)cc1)N(CC1CCCO1)C(=O)CCC(=O)Nc1ccccn1 (configuration not stated)	.	.	.	-5	-23	.
COc1ccc(/C=C/C(=O)c2cc(F)ccc2OC(=O)c2ccc(OC)c(OC)c2)cc1OC	2	3	4	0	-22	3
CCCCC(CCC(=O)Nc1ccn(-c2ccccc2)n1)C(=O)O (configuration not stated)	-3	63*	2	8	10	.
COc1ccc(NS(=O)(=O)c2cc(C)ccc2C)cc1	1	4	0	8	-5	59*
Cc1cc(NC(=O)CSc2nc3c(C)c(C)ccc3cc2C)no1	.	.	.	-2	-25	.
Cc1ccc2ccc3cccnc3c2n1	.	.	.	72*	-21	.
COc1ccc(/C=C/CN2CCCC(CCC(=O)NCc3ccc(F)c(F)c3)C2)cc1 (configuration not stated)	3	13	-3	-2	6	3
COc1ccc(/C(O)=C2/C(=O)C(=O)N(c3ncccn3)C2c2ccc(F)cc2)cc1 (configuration not stated)	-5	-2	-1	-2	-31	.
O=C(Nc1ccc2c(c1)C(=O)N(c1ccccc1)C2=O)C1CCCO1 (configuration not stated)	1	3	.	1	6	1
CC1(C)N=c2ccc([N+](=O)[O-])c(N)c2=[N+]1[O-]	69*	63*	2	-2	-12	.
CC(=O)NC(Cc1cccc(F)c1)C(=O)NC1CCN(c2nnnn2-c2ccccc2)CC1 (configuration not stated)	0	4	0	-4	-6	5
CC1CC(c2ccccc2)=Nc2ccccc2N1 (configuration not stated)	.	.	.	2	-48	.
O=C(Cn1c(-c2ccccc2)c[n+]2ccsc12)c1ccc(Br)cc1	27*	40*	1	0	-13	4
COc1ccc(C2C=C(c3ccc(C)c(C)c3)Nc3ncnn32)c(OC)c1OC (configuration not stated)	-2	4	.	4	-18	23*
O=C1C(=O)N(CCS(=O)(=O)c2ccccc2)c2ccc(F)cc21	.	.	.	15	-27	.
COc1ccc(CCNC(=O)c2nonc2N)cc1OC	-2	69*	.	-3	-18	4
Cc1ccc(C)c(S(=O)(=O)N2CCN(C(=O)Cc3ccsc3)CC2)c1	.	.	.	-5	-25	.
CCN(CC)c1cc(C)c2cc(NC(=O)c3ccc(Br)o3)ccc2n1	-1	4	0	-1	-14	4
O=c1[nH]c(CN2CCN(c3ccccc3)CC2)nc2scc(-c3ccccc3)c12	0	7	.	-4	-37	20*
CCCCNC1=CC(=O)C(=O)c2ccccc21	-2	7	-1	14	-12	2
O=C(O)c1ccc(Nc2ncnc3c2cnn3Cc2ccccc2)cc1	2	9	0	4	-33	4
CCN(Cc1ccncc1)C(=S)Nc1ccc(Cl)cc1	24*	27*	0	2	15	4
CC(=O)Nc1ccc(S(=O)(=O)Oc2ccc3c(c2)C(C)=CC(C)(C)N3)cc1	80*	73*	7	33*	-8	3
COc1ccc(/C=N/NC(=O)c2csc(-n3nc(C)cc3C(F)(F)F)n2)cc1	-5	-2	108*	1	-10	30*
